According to ChEMBL document CHEMBL4118069, “Structure-activity relationship study and optimisation of 2-aminopyrrole-1-benzyl-4,5-diphenyl-1H-pyrrole-3-carbonitrile as a broad spectrum metallo-β-lactamase inhibitor” (Eur J Med Chem, 2017):

Tests used:
Bacteria [1] = experiment: Inhibition of bacterial IMP1 at 10 uM using CENTA as substrate by UV/Vis multi-plate spectrophotometric method relative to control
Bacteria [2] = experiment: Competitive inhibition of bacterial IMP1 using CENTA as substrate by UV/Vis multi-plate spectrophotometric method
Bacteria [3] = experiment: Uncompetitive inhibition of bacterial IMP1 using CENTA as substrate by UV/Vis multi-plate spectrophotometric method
[4] = target: Metallo-beta-lactamase type 2 (Aeromonas hydrophila) (UniProt P26918); experiment: Inhibition of Aeromonas hydrophila CphA expressed in Escherichia coli BL21(DE3) assessed as potentiation of meropenem-mediated antibacterial activity by measuring meropenem MIC at 30 uM after overnight incubation (reference value: 1 ug/ml)
Chain of Metallo-beta-lactamase type 2 (Aeromonas hydrophila) (P26918 whole entry): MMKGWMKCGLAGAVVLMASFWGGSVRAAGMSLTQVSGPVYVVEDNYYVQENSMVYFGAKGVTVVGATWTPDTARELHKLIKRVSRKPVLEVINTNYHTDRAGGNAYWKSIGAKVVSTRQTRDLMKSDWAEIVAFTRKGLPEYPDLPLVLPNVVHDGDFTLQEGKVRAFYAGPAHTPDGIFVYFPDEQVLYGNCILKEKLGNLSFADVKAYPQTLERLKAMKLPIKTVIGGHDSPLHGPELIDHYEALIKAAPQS
Summary of the method: (§1)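 Meropenem MICs (µg/mL) measured for E. coli BL21 cultures expressing IMP-1, CphA or AIM-1. Each strain was tested with no inhibitor (blank) and with the test compound at 30 µM. Change in sensitivity is expressed as the reduction of the meropenem MIC relative to the blank.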

[5] = target: Metallo-beta-lactamase type 2 (Aeromonas hydrophila) (UniProt P26918); experiment: Uncompetitive inhibition of Aeromonas hydrophila recombinant CphA expressed in Escherichia coli BL21(DE3) using meropenem as substrate by UV/Vis multi-plate spectrophotometric method
Escherichia coli [6] = experiment: Growth inhibition of Escherichia coli BL21(DE3) expressing bacterial IMP1; type: organism-based; conditions: in vivo
Escherichia coli [7] = experiment: Growth inhibition of Escherichia coli BL21(DE3) expressing Pseudomonas aeruginosa AIM1; type: organism-based; conditions: in vivo
[8] = target: T1, Metallo-beta-lactamase AIM-1 (Pseudomonas aeruginosa) (UniProt B5DCA0); experiment: Inhibition of Pseudomonas aeruginosa recombinant AIM1 expressed in Escherichia coli BL21(DE3) assessed as potentiation of meropenem-mediated antibacterial activity by measuring meropenem MIC at 30 uM after overnight incubation (reference value: 2 ug/ml); summary of the method: as §1
T1 sequence (whole entry): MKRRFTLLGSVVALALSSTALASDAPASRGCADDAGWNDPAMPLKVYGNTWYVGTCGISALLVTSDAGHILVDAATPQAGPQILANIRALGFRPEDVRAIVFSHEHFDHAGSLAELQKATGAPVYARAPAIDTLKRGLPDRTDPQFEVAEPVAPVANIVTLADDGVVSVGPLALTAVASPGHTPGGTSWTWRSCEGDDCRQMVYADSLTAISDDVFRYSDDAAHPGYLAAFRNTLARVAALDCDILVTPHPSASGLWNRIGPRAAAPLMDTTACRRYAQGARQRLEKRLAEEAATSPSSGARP

[9] = target: Metallo-beta-lactamase type 2 (Aeromonas hydrophila) (UniProt P26918); experiment: Competitive inhibition of Aeromonas hydrophila recombinant CphA expressed in Escherichia coli BL21(DE3) using meropenem as substrate by UV/Vis multi-plate spectrophotometric method
Escherichia coli [10] = experiment: Growth inhibition of Escherichia coli BL21(DE3) expressing Aeromonas hydrophila CphA; type: organism-based; conditions: in vivo
Bacteria [11] = experiment: Inhibition of bacterial IMP1 expressed in Escherichia coli BL21(DE3) assessed as potentiation of meropenem-mediated antibacterial activity by measuring meropenem MIC at 30 uM after overnight incubation (reference value: 1 ug/ml); summary of the method: as §1
[12] = target: T1, Metallo-beta-lactamase AIM-1 (Pseudomonas aeruginosa); experiment: Competitive inhibition of Pseudomonas aeruginosa recombinant AIM1 expressed in Escherichia coli BL21(DE3) using cefuroxime as substrate by UV/Vis multi-plate spectrophotometric method
[13] = target: T1, Metallo-beta-lactamase AIM-1 (Pseudomonas aeruginosa); experiment: Uncompetitive inhibition of Pseudomonas aeruginosa recombinant AIM1 expressed in Escherichia coli BL21(DE3) using cefuroxime as substrate by UV/Vis multi-plate spectrophotometric method
[14] = Drug metabolism assessed as bacterial IMP1-mediated N-(1-Benzyl-3-cyano-4,5-diphenyl-1H-pyrrol-2-yl)benzamide formation by ESI-MS method; type: ADME; conditions: bacteria
[15] = target: T1, Metallo-beta-lactamase AIM-1 (Pseudomonas aeruginosa); experiment: Inhibition of Pseudomonas aeruginosa AIM1 expressed in Escherichia coli BL21(DE3) assessed as decrease in meropenem MIC at 30 uM after overnight incubation relative to control; summary of the method: as §1
[16] = target: Metallo-beta-lactamase type 2 (Aeromonas hydrophila) (UniProt P26918); experiment: Inhibition of Aeromonas hydrophila CphA expressed in Escherichia coli BL21(DE3) assessed as decrease in meropenem MIC at 30 uM after overnight incubation relative to control; summary of the method: as §1
Bacteria [17] = experiment: Inhibition of bacterial IMP1 expressed in Escherichia coli BL21(DE3) assessed as decrease in meropenem MIC at 30 uM after overnight incubation relative to control; summary of the method: as §1

Compound `N#Cc1c(-c2ccccc2)c(-c2ccccc2)n(Cc2ccccc2)c1NC(=O)C1CCCCC1` has an inhibition (Bacteria [1]) of 23.3%.

Work on `Cc1c(C#N)c(N)n(Cc2ccccc2)c1C` yielded an inhibition (Bacteria [1]) of 2.3%.

For `CC(=O)Nc1c(C#N)c(-c2ccccc2)c(-c2ccccc2)n1Cc1ccccc1`, the inhibition (Bacteria [1]) was 16.1%.

For `NC(=O)c1c(-c2ccccc2)c(-c2ccccc2)n(Cc2ccccc2)c1N`, the inhibition (Bacteria [1]) was 0%.

In the case of `N#Cc1c(-c2ccccc2)c(-c2ccccc2)n(-c2ccccc2)c1N`, the inhibition (Bacteria [1]) is reported as 0%.

`Cc1cc(C)cc(C(=O)N(C(=O)c2cc(C)cc(C)c2)c2c(C#N)c(-c3ccccc3)c(-c3ccccc3)n2Cc2ccccc2)c1` gave an inhibition (Bacteria [1]) of 13.3%.

With `CC(=O)N(C(C)=O)c1c(C#N)c(-c2ccccc2)c(-c2ccccc2)n1Cc1ccccc1` the inhibition (Bacteria [1]) was 18.6%.

Compound `N#Cc1c(-c2ccccc2)c(-c2ccccc2)n(Cc2ccccc2)c1NC(=O)c1cccc([N+](=O)[O-])c1` has a Kic (Bacteria [2]) of 23.7 µM, an inhibition (Bacteria [1]) of 48.7% and a Kiuc (Bacteria [3]) of 3.3 µM.

In the case of `N#Cc1c(-c2ccccc2)c(-c2ccccc2)n(Cc2ccccc2)c1NC(=O)c1ccc(C(=O)c2ccccc2)cc1`, the MIC [4] is reported as 0.75 µg/mL, the Kiuc [5] is reported as 161 µM and the “growth inhibition (GI)” value (Escherichia coli [6]) is reported as “Non-Toxic”. For the same compound, the “growth inhibition (GI)” value (Escherichia coli [7]) was “Non-Toxic”, the MIC [8] was 0.75 µg/mL and the Kic [9] was 872 µM. For the same compound, the “growth inhibition (GI)” value (Escherichia coli [10]) was “Non-Toxic”, the MIC (Bacteria [11]) was 0.5 µg/mL and the inhibition (Bacteria [1]) was 44.3%. For the same compound, the Kiuc (Bacteria [3]) was 1.52 µM.

In the case of `N#Cc1c(-c2ccccc2)c(-c2ccccc2)n(CCCc2ccccc2)c1N`, the inhibition (Bacteria [1]) is reported as 4.1%.

`CCCC(=O)Nc1c(C#N)c(-c2ccccc2)c(-c2ccccc2)n1Cc1ccccc1` showed an inhibition (Bacteria [1]) of 21%.

With `N#Cc1c(-c2ccccc2)c(-c2ccccc2)n(CCc2ccccc2)c1N` the inhibition (Bacteria [1]) was 4.8%.

In the case of `N#Cc1c(-c2ccccc2)c(-c2ccccc2)n(CCCCc2ccccc2)c1N`, the inhibition (Bacteria [1]) is reported as 8.7%.

`N#Cc1c(-c2ccccc2)c(-c2ccccc2)n(Cc2ccccc2)c1N(C(=O)c1ccc([N+](=O)[O-])cc1)C(=O)c1ccc([N+](=O)[O-])cc1` showed an inhibition (Bacteria [1]) of 20.2%.

`CCCC(=O)N(C(=O)CCC)c1c(C#N)c(-c2ccccc2)c(-c2ccccc2)n1Cc1ccccc1` showed an inhibition (Bacteria [1]) of 17.1%.

Work on `N#Cc1c(-c2ccco2)c(-c2ccco2)n(Cc2ccccc2)c1N` yielded an inhibition (Bacteria [1]) of 23.2%.

`Cc1cc(C)cc(C(=O)Nc2c(C#N)c(-c3ccccc3)c(-c3ccccc3)n2Cc2ccccc2)c1` gave a Kic (Bacteria [2]) of 20.2 µM, an inhibition (Bacteria [1]) of 32.3% and a Kiuc (Bacteria [3]) of 7.8 µM.

Compound `CCCCCCCCCCCCCC(=O)N(C(=O)CCCCCCCCCCCCC)c1c(C#N)c(-c2ccccc2)c(-c2ccccc2)n1Cc1ccccc1` has an inhibition (Bacteria [1]) of 14.3%.

For `N#Cc1c(-c2ccccc2)c(-c2ccccc2)n(Cc2ccccc2)c1N`, the Kic [12] was 2.2 µM, the MIC [4] was 0.047 µg/mL and the Kiuc [5] was 5.5 µM. The “growth inhibition (GI)” value (Escherichia coli [6]) was “Non-Toxic”, the Kiuc [13] was 12.5 µM and the “growth inhibition (GI)” value (Escherichia coli [7]) was “Non-Toxic”. For the same compound, the MIC [8] was 0.25 µg/mL, the Kic [9] was 52 µM and the “growth inhibition (GI)” value (Escherichia coli [10]) was “Non-Toxic”. For the same compound, the MIC (Bacteria [11]) was 0.5 µg/mL, the Kic (Bacteria [2]) was 21 µM and the inhibition (Bacteria [1]) was 26%.

For `N#Cc1c(-c2ccccc2)c(-c2ccccc2)n(Cc2ccccc2)c1NC(=O)c1ccc([N+](=O)[O-])cc1`, the Kic [12] was 10.9 µM, the MIC [4] was 0.75 µg/mL and the “growth inhibition (GI)” value (Escherichia coli [6]) was “Non-Toxic”. For the same compound, the Kiuc [13] was 47 µM, the “growth inhibition (GI)” value (Escherichia coli [7]) was “Non-Toxic” and the MIC [8] was 0.5 µg/mL. The “growth inhibition (GI)” value (Escherichia coli [10]) was “Non-Toxic”, the MIC (Bacteria [11]) was 0.25 µg/mL and the Kic (Bacteria [2]) was 1.24 µM. For the same compound, the inhibition (Bacteria [1]) was 36.9%.

With `Nc1c(-c2nnn[nH]2)c(-c2ccccc2)c(-c2ccccc2)n1Cc1ccccc1` the inhibition (Bacteria [1]) was 8.7%.

With `CCCCCCCCCCCCCC(=O)Nc1c(C#N)c(-c2ccccc2)c(-c2ccccc2)n1Cc1ccccc1` the inhibition (Bacteria [1]) was 8.2%.

With `N#Cc1c(-c2ccccc2)c(-c2ccccc2)n(Cc2ccccc2)c1N(C(=O)c1ccccc1)C(=O)c1ccccc1` the Kic (Bacteria [2]) was 468 µM, the inhibition (Bacteria [1]) was 48% and the Drug metabolism [14] was “Metabolite_Notdetected”. The Kiuc (Bacteria [3]) was 55 µM.

`N#Cc1c(N)[nH]c(-c2ccccc2)c1-c1ccccc1` showed an inhibition (Bacteria [1]) of 12%.

In the case of `N#Cc1c(-c2ccccc2)c(-c2ccccc2)n(Cc2ccccc2)c1NC(=O)c1ccccc1`, the Kic [12] is reported as 1.6 µM, the Kiuc [5] is reported as 9 µM and the “growth inhibition (GI)” value (Escherichia coli [6]) is reported as “Non-Toxic”. For the same compound, the Kiuc [13] was 13 µM, the “growth inhibition (GI)” value (Escherichia coli [7]) was “Non-Toxic” and the fold change (FC) [15] was 20. For the same compound, the Kic [9] was 11 µM, the fold change (FC) [16] was 40 and the “growth inhibition (GI)” value (Escherichia coli [10]) was “Non-Toxic”. For the same compound, the fold change (FC) (Bacteria [17]) was 20, the Kic (Bacteria [2]) was 10.7 µM and the inhibition (Bacteria [1]) was 50.9%. It also gave a Kiuc (Bacteria [3]) of 4.3 µM.

Work on `COc1ccc(Cn2c(N)c(C#N)c(-c3ccccc3)c2-c2ccccc2)cc1` yielded an inhibition (Bacteria [1]) of 20.1%.

`N#Cc1c(-c2ccccc2)c(-c2ccccc2)n(Cc2ccccc2)c1N1C(=O)c2ccccc2C1=O` showed an inhibition (Bacteria [1]) of 20.3%.
